Test results as given in ChEMBL document CHEMBL2384933, “Vitexin inhibits inflammatory pain in mice by targeting TRPV1, oxidative stress, and cytokines” (J Nat Prod, 2013).

Key:
Set-up in all cases: dose 2.5 mg/kg, route intraperitoneal
Details in all cases: in vivo, 168 h
[1] = test system: Mus musculus; assay: Hepatotoxicity in Swiss mouse assessed as increase in plasma ALT level at 2.5 mg/kg, ip for 7 days; type: toxicity, organism-based
Summary of the method: (§1)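 Mice dosed ip once daily for 7 days; the vehicle was saline or Tris/HCl buffer pH 8.0, with the vehicle data pooled. Plasma AST and ALT were measured with a diagnostic kit as markers of hepatotoxicity.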

[2] = test system: Mus musculus; assay: Toxicity in Swiss mouse assessed as increase in myeloperoxidase activity in stomach at 2.5 mg/kg, ip for 7 days by spectrophotometric analysis; type: organism-based
Summary of the method: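 Same daily ip dosing for 7 days. Stomach was homogenized in 50 mM K2PO4 pH 6.0 with 0.5% HTAB and spun at 16100g for 2 min. Supernatant was mixed with 50 mM phosphate pH 6.0 containing 0.167 mg/mL o-dianisidine and 0.015% H2O2, then read at 450 nm three times within 1 min. Values came from a neutrophil standard curve, as neutrophils ×10^4/mg tissue.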

[3] = test system: Mus musculus; assay: Hepatotoxicity in Swiss mouse assessed as increase in plasma AST level at 2.5 mg/kg, ip for 7 days; type: toxicity, organism-based; summary of the method: as §1

Measured: Activity

COc1ccc2c(c1)c(CC(=O)O)c(C)n2C(=O)c1ccc(Cl)cc1 [INDOMETHACIN]
Toxic: all assays above
